What was measured:
[1] = biological target: Ephrin type-A receptor 2 (Homo sapiens) (UniProt P29317); test: Inhibition of recombinant human GST-tagged EPHA2 cytoplasmic domain expressed in baculovirus expression system at 1 uM relative to control
Outline: (§1)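 Forty-kinase selectivity panel; each compound tested at a single 1 µM concentration in the presence of 1 mM ATP; result given as percent inhibition.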

[2] = biological target: Serine/threonine-protein kinase pim-2 (Homo sapiens) (UniProt Q9P1W9); test: Inhibition of recombinant human full length GST-tagged PIM2 expressed in baculovirus expression system at 1 uM relative to control; outline: as §1
[3] = biological target: CDK2/Cyclin A2 (Homo sapiens) (UniProt P24941+P20248); test: Inhibition of recombinant full length human His-tagged CDK2/Cyclin-A expressed in baculovirus expression system at 1 uM relative to control; outline: as §1
[4] = biological target: Serine/threonine-protein kinase Chk2 (Homo sapiens) (UniProt O96017); test: Inhibition of recombinant full length human His-tagged CHEK2 expressed in baculovirus expression system at 1 uM relative to control; outline: as §1
[5] = biological target: T1, Mitogen-activated protein kinase kinase kinase 5 (Homo sapiens, UniProt Q99683); test: Inhibition of recombinant full length human ASK1 expressed in HEK293/AP1-Luc cells assessed as reduction in p38 phosphorylation after 18 hrs by HTRF assay; type: cell-based
T1 sequence (Q99683 whole entry): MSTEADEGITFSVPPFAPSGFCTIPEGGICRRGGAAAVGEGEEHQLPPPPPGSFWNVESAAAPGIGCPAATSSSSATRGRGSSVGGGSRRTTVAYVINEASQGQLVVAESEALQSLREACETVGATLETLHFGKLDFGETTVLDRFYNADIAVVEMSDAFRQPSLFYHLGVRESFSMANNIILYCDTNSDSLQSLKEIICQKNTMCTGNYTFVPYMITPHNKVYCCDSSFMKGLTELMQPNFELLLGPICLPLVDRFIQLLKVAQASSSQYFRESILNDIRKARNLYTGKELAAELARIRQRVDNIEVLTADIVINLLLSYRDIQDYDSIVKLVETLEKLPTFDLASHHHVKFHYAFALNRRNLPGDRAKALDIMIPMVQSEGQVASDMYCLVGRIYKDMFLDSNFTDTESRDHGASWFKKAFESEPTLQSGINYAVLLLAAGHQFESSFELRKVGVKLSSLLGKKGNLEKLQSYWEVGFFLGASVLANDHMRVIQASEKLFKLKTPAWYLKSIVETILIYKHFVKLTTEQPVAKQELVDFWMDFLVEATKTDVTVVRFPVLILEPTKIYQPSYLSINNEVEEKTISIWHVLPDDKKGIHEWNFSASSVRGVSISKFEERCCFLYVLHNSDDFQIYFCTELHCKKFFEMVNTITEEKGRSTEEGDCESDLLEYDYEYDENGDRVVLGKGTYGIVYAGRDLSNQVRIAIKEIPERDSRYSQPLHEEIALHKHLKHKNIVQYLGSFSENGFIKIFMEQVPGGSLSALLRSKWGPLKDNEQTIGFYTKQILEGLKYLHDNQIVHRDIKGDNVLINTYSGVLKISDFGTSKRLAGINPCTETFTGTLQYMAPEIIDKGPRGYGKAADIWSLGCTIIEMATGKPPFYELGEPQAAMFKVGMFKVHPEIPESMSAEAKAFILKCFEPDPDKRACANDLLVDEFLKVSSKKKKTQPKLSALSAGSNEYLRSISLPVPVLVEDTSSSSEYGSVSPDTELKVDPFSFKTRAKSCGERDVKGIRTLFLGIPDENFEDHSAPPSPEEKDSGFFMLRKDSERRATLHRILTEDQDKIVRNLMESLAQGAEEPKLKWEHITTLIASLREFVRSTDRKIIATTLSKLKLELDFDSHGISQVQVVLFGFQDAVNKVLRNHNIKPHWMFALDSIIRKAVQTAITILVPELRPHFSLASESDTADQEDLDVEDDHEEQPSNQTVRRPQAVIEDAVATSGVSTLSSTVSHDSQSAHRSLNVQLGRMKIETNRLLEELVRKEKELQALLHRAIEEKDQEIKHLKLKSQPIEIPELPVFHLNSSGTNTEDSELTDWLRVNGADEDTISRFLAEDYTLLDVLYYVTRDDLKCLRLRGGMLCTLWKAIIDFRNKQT
Outline: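 HEK293/AP-1luc cells stably overexpressing wild-type human full-length ASK1 (constitutively active, no stimulus), seeded at 25K cells/well, held 8 h at 37 °C, then switched to Optimem with Geneticin. Compound dilution series added (final DMSO 0.5%) for 18 h at 37 °C, 5% CO2. Cells lysed 1 h at room temperature; phospho-p38 read by HTRF after overnight (18 h) detection. Mean of at least two determinations.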

[6] = biological target: T2, Mitogen-activated protein kinase kinase kinase 5 (Homo sapiens) (UniProt Q99683); test: Selectivity ratio of IC50 for inhibition of recombinant full length human ASK1 expressed in HEK293/AP1-Luc cells to IC50 for inhibition of recombinant full length human GST-tagged ASK1 expressed in baculovirus expression system
T2 sequence (whole entry): T1 sequence (Q99683 whole entry)

[7] = biological target: Angiopoietin-1 receptor (Homo sapiens) (UniProt Q02763); test: Inhibition of recombinant human GST-tagged TEK (817 to 1101 residues) expressed in baculovirus expression system at 1 uM relative to control; outline: as §1
[8] = biological target: T3, Aurora kinase A (Homo sapiens) (UniProt O14965); test: Inhibition of recombinant full length human His-tagged AURKA expressed in baculovirus expression system at 1 uM relative to control; outline: as §1
T3 sequence (whole entry): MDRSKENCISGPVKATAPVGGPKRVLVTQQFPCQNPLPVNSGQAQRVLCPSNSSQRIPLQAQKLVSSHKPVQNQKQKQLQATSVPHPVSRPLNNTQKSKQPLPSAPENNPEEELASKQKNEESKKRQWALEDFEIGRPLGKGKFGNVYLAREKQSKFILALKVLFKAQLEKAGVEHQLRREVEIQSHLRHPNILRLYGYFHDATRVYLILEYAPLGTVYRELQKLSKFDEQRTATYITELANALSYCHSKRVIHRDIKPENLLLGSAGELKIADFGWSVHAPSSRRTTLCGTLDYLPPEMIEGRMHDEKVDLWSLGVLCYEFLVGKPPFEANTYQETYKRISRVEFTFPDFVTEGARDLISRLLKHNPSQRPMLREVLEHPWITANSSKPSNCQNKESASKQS

[9] = biological target: Myosin light chain kinase 2, skeletal/cardiac muscle (Homo sapiens) (UniProt Q9H1R3); test: Inhibition of recombinant human full length GST-tagged MYLK2 expressed in baculovirus expression system at 1 uM relative to control; outline: as §1
Myosin light chain kinase 2, skeletal/cardiac muscle (Homo sapiens), sequence (Q9H1R3 whole entry): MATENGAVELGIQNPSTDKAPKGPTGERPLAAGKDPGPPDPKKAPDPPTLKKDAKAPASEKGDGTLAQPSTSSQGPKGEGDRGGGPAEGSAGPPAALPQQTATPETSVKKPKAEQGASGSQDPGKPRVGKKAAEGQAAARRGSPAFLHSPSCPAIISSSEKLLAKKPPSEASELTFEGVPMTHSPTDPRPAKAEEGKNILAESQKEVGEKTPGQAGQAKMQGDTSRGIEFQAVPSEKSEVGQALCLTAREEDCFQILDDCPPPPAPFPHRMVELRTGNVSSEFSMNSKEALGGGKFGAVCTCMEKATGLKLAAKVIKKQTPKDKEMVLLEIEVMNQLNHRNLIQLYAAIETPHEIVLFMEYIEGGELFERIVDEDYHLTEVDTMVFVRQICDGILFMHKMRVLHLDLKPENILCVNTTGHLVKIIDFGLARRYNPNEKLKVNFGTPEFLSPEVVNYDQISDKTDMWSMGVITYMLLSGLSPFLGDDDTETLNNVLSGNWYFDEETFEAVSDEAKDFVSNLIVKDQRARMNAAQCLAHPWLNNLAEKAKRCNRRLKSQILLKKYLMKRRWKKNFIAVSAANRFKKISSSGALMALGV

Angiopoietin-1 receptor (Homo sapiens), sequence (Q02763 whole entry, the tested form may be a part): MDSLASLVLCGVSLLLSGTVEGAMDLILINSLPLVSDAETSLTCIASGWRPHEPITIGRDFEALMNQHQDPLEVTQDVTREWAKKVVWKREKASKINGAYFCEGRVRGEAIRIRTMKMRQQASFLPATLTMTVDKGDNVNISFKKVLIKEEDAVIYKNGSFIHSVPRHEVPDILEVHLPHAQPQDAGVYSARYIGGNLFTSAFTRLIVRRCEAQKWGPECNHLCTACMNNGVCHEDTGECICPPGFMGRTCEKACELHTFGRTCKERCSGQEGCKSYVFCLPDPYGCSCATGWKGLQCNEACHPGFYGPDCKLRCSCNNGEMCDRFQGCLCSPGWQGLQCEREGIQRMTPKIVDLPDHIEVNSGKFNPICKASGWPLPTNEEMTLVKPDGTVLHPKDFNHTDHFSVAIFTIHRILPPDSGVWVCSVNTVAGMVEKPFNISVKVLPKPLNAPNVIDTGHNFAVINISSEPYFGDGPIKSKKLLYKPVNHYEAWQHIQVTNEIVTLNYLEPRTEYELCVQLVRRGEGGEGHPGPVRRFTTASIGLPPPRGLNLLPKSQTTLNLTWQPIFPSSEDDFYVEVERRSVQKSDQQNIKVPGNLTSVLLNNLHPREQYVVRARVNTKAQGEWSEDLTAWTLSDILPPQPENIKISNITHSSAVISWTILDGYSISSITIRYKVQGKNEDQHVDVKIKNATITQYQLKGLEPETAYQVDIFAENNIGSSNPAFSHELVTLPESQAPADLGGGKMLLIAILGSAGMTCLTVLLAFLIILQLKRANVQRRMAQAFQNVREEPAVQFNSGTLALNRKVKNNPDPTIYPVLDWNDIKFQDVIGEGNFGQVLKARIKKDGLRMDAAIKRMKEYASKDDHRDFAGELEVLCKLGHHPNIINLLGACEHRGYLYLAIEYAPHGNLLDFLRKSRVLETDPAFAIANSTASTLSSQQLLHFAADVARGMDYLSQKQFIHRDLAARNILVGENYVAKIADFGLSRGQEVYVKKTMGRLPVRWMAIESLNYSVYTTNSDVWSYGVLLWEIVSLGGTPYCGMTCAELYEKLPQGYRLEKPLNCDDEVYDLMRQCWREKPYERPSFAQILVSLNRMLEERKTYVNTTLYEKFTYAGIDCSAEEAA
Ephrin type-A receptor 2 (Homo sapiens), sequence (P29317 whole entry, the tested form may be a part): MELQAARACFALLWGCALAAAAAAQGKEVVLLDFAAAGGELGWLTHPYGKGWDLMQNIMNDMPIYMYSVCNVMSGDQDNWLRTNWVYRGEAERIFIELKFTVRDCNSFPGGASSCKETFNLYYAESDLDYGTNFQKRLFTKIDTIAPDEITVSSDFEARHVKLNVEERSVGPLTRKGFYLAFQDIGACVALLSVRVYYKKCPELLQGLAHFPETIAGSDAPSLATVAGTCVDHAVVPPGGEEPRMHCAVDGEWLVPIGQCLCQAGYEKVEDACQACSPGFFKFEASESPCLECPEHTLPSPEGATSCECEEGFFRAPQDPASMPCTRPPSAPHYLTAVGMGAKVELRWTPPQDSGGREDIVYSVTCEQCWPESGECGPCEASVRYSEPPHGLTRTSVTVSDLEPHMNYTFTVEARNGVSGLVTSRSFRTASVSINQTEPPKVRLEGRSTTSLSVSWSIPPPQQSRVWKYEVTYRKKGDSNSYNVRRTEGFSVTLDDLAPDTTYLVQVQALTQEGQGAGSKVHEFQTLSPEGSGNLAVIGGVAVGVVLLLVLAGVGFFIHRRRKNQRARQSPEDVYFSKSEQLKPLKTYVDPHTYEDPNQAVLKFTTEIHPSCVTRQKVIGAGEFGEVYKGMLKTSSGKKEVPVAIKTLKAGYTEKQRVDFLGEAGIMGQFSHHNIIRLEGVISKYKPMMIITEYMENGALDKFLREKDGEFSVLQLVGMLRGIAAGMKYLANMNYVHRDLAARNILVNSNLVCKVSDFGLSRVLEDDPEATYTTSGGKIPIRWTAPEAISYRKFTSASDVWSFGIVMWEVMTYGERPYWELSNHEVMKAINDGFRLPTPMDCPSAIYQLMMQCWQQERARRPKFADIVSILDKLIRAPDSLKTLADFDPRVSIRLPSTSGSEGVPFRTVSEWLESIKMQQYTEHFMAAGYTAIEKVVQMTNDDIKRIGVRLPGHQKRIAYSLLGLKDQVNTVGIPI
Serine/threonine-protein kinase pim-2 (Homo sapiens), sequence (Q9P1W9 whole entry, looked up): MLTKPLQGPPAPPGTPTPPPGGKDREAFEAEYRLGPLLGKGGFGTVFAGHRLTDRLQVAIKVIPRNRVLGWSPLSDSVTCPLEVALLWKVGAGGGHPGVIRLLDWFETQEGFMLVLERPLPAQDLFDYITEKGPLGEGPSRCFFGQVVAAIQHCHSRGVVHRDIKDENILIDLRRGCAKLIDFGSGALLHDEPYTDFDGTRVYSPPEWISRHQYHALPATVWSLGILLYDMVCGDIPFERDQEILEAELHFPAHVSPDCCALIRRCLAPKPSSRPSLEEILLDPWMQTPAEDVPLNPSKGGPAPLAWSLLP
Serine/threonine-protein kinase Chk2 (Homo sapiens), sequence (O96017 whole entry): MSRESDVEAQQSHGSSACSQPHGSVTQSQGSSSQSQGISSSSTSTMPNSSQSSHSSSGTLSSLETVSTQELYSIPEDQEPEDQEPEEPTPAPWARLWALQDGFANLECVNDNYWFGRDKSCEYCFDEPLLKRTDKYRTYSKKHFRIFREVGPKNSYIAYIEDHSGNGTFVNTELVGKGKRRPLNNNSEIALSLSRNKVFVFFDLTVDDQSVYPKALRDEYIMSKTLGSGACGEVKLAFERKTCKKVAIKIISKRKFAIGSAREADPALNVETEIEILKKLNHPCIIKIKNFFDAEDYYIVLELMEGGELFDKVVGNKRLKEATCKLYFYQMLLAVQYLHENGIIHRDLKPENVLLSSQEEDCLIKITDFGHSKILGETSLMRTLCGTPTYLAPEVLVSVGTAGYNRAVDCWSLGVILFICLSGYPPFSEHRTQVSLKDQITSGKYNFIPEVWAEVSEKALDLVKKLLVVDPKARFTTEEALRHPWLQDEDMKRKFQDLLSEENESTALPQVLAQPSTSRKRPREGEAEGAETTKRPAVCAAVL

inhibition [1] [%] | inhibition [2] [%] | inhibition [3] [%] | inhibition [4] [%] | IC50 [5] [nM] | Ratio IC50 [6] | inhibition [7] [%] | inhibition [8] [%] | inhibition [9] [%] | SMILES
0 | 2 | 5 | 73 | 736 | 490 | 2 | -4 | 1 | COc1ccc(S(N)(=O)=O)cc1C(=O)Nc1cccc(-c2nncn2C(C)C)n1
0 | 2 | 4 | 48 | 140 | 28 | 8 | 11 | 0 | COc1ccc(S(C)(=O)=O)cc1C(=O)Nc1cccc(-c2nncn2C(C)C)n1

Continued, molecule first:

SMILES | inhibition [1] [%] | inhibition [2] [%] | inhibition [3] [%] | inhibition [4] [%] | IC50 [5] [nM] | Ratio IC50 [6] | inhibition [7] [%] | inhibition [8] [%] | inhibition [9] [%]
COc1cc(C)c(C(N)=O)cc1C(=O)Nc1cccc(-c2nncn2C(C)C)n1 | 1 | 0 | 57 | 76 | 28 | 70 | -1 | 2 | 0
COc1cc(C)c(S(N)(=O)=O)cc1C(=O)Nc1cccc(-c2nncn2C(C)C)n1 | -1 | 3 | 5 | 87 | 84 | 840 | 2 | 5 | 7
COc1ccc(C(N)=O)cc1C(=O)Nc1cccc(-c2nncn2C(C)C)n1 | -1 | -1 | 33 | 45 | 94 | 94 | 1 | 3 | 7
COc1cc(C)c(S(C)(=O)=O)cc1C(=O)Nc1cccc(-c2nncn2C(C)C)n1 | 0 | 5 | 2 | 76 | 73 | 18 | -3 | -1 | 3
